The subject of series [1] is Blood. The experiment in a line: Biodistribution in blood of Sprague-Dawley rat at 17 MBq, iv after 5 mins by dissection method. The format is ADME, organism-based. Conditions: in vivo. The method, boiled down: (§1)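 The [18F]ligand was given to rats as a saline solution (average 17 MBq, about 0.11 nmol) via the tail vein. Three rats per time point were killed by cervical dislocation at 5, 15 and 30 min. Dissected tissues were gamma-counted with decay correction, and results are expressed as % injected dose per gram of wet tissue.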

Series [2] deals with Bone. Put plainly: Biodistribution in bone of Sprague-Dawley rat at 17 MBq, iv after 5 mins by dissection method. The format is ADME, organism-based, Bone element. Conditions: in vivo. The method, boiled down:
as §1

Series [3] deals with Hippocampus. The experiment in a line: Biodistribution in hippocampus of Sprague-Dawley rat at 17 MBq, iv after 5 mins by dissection method. The format is ADME, organism-based. Conditions: in vivo. The method, boiled down: as §1
Series [4] is described as follows: Biodistribution in olfactory bulb of Sprague-Dawley rat at 17 MBq, iv after 5 mins by dissection method. The format is ADME, organism-based. The settings on record: in vivo. The method, boiled down: (§2)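 [¹⁸F]7a in saline (average 17 MBq/200 µL, 0.11 nmol) was given by tail vein. Rats were killed by cervical dislocation at 5, 15 or 30 min, with three rats per time point. Tissue radioactivity was measured by gamma counting, decay-corrected and expressed as %ID per gram of wet tissue.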

Series [5] concerns Lung. Put plainly: Biodistribution in lung of Sprague-Dawley rat at 17 MBq, iv after 15 mins by dissection method. The format is ADME, organism-based. Conditions: in vivo, 0.25 h. The method, boiled down:
as §2

Series [6] deals with Liver. Put plainly: Biodistribution in liver of Sprague-Dawley rat at 17 MBq, iv after 15 mins by dissection method. The format is ADME, organism-based. The settings on record: in vivo, 0.25 h. The method, boiled down: as §1
Series [7] deals with Pancreas. Put plainly: Biodistribution in pancreas of Sprague-Dawley rat at 17 MBq, iv after 15 mins by dissection method. The settings on record: in vivo, 0.25 h. The format is ADME, organism-based. The method, boiled down:
as §2

In series [8] the test system is Bone. The experiment in a line: Biodistribution in bone of Sprague-Dawley rat at 17 MBq, iv after 15 mins by dissection method. The format is ADME, organism-based, Bone element. Conditions: in vivo, 0.25 h. The method, boiled down:
as §1

The subject of series [9] is Cerebellum. The experiment in a line: Biodistribution in cerebellum of Sprague-Dawley rat at 17 MBq, iv after 15 mins by dissection method. The format is ADME, organism-based. The settings on record: in vivo, 0.25 h. The method, boiled down:
as §1

Series [10] relates to Thalamus. The experiment in a line: Biodistribution in thalamus of Sprague-Dawley rat at 17 MBq, iv after 15 mins by dissection method. The format is ADME, organism-based. Conditions: in vivo, 0.25 h. The method, boiled down:
as §2

Series [11] deals with Striatum. The experiment in a line: Biodistribution in striatum of Sprague-Dawley rat at 17 MBq, iv after 15 mins by dissection method. The format is ADME, organism-based. Conditions: in vivo, 0.25 h. The method, boiled down: as §2
In series [12] the test system is Cerebral cortex. Put plainly: Biodistribution in cerebral cortex of Sprague-Dawley rat at 17 MBq, iv after 15 mins by dissection method. The format is ADME, organism-based. Conditions: in vivo, 0.25 h. The method, boiled down:
as §1

The subject of series [13] is Heart. Put plainly: Biodistribution in heart of Sprague-Dawley rat at 17 MBq, iv after 30 mins by dissection method. Conditions: in vivo, 0.5 h. The format is ADME, organism-based. The method, boiled down:
as §1

Series [14] deals with Liver. Put plainly: Biodistribution in liver of Sprague-Dawley rat at 17 MBq, iv after 30 mins by dissection method. The settings on record: in vivo, 0.5 h. The format is ADME, organism-based. The method, boiled down: as §2
A short description of series [15]: Biodistribution in small intestine of Sprague-Dawley rat at 17 MBq, iv after 30 mins by dissection method. The format is ADME, organism-based. The settings on record: in vivo, 0.5 h. The method, boiled down: as §2
For series [16], the system named is Hippocampus. Put plainly: Biodistribution in hippocampus of Sprague-Dawley rat at 17 MBq, iv after 30 mins by dissection method. The format is ADME, organism-based. The settings on record: in vivo, 0.5 h. The method, boiled down: as §1
In series [17] the test system is Striatum. The experiment in a line: Biodistribution in striatum of Sprague-Dawley rat at 17 MBq, iv after 30 mins by dissection method. The format is ADME, organism-based. The settings on record: in vivo, 0.5 h. The method, boiled down: as §2
Series [18] can be described thus: Biodistribution in olfactory bulb of Sprague-Dawley rat at 17 MBq, iv after 30 mins by dissection method. The format is ADME, organism-based. Conditions: in vivo, 0.5 h. The method, boiled down: as §2
Series [19] relates to Cerebral cortex. The experiment in a line: Biodistribution in cerebral cortex of Sprague-Dawley rat at 17 MBq, iv after 30 mins by dissection method. Conditions: in vivo, 0.5 h. The format is ADME, organism-based. The method, boiled down:
as §1

Series [20] in a line: Fraction unbound in Sprague-Dawley rat plasma after 15 mins by ultra-filtration method. The settings on record: 0.25 h. The format is ADME. The method, boiled down:
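Plasma protein binding was measured by ultrafiltration. Blood was spun at 3900 rpm for 5 min at 4 °C to obtain plasma. 40 µL of plasma was centrifuged in a filter unit at 2000 rpm for 15 min at 25 °C, and a saline control was run the same way. Free fraction was taken as ultrafiltrate/plasma radioactivity, corrected for a stick factor.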

Series [21] can be described thus: Octanol-sodium phosphate buffer partition coefficient, log D of the compound at pH 7.4. The format is physicochemical. The method, boiled down:
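[¹⁸F]7a (radiochemical purity 100%, about 150,000 cpm) was mixed with n-octanol (3.0 g) and 0.1 M sodium phosphate buffer pH 7.40 (3.0 g). The mix was vortexed for 3 min at room temperature, then centrifuged at 3500 rpm for 5 min. Assays were run in triplicate.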

Series [22] is described as follows: Ratio of drug uptake in Sprague-Dawley rat cerebellum to medulla at 17 MBq, iv after 10 to 15 mins by small-animal PET. The settings on record: in vivo.
A short description of series [23]: Ratio of drug uptake in Sprague-Dawley rat cerebral cortex to medulla at 17 MBq, iv after 10 to 15 mins by small-animal PET. Conditions: in vivo.
The nature of series [24]: Metabolic stability in plasma of ddy mouse assessed as reduction of parent compound level at 3.7 MBq, iv after 5 mins by HPLC analysis. The arrangement: scale not given: the % may be the effect or the level left.

As for `Cc1c(-c2ccc3ncccc3c2)nnn1-c1cccnc1[18F]`, the Drug uptake in [1] is 0.38 % ID/g; in series [2], 0.22 % ID/g; in series [3], 0.58 % ID/g; in series [4] it was 0.52 % ID/g; in [5] it was 0.31 % ID/g; in [6], 2.04 % ID/g. The Drug uptake was determined as 0.34 % ID/g in series [7]; 0.15 % ID/g in series [8]; 0.54 % ID/g in series [9]; 0.29 % ID/g in [10]; 0.23 % ID/g in series [11]; 0.2 % ID/g in series [12]. Moreover, the Drug uptake was found to be 0.16 % ID/g in [13]; 1.93 % ID/g in [14]; 1.74 % ID/g in [15]; 0.09 % ID/g in series [16]; 0.11 % ID/g in series [17]; 0.1 % ID/g in series [18]. The compound further registered a Drug uptake in series [19] of 0.09 % ID/g. The same compound had an Activity in series [20] of 8.5%. This compound came in with a logD in series [21] of 2.53. In addition, the Ratio in [22] stood at 3.73; in series [23] it was 1.31. The Stability in series [24] amounted to 57%.

These data come from ChEMBL document CHEMBL1641444, “Synthesis and evaluation of 6-[1-(2-[(18)F]fluoro-3-pyridyl)-5-methyl-1H-1,2,3-triazol-4-yl]quinoline for positron emission tomography imaging of the metabotropic glutamate receptor type 1 in brain” (Bioorg Med Chem, 2011).
